Assay results published in ChEMBL document CHEMBL1132212, “Structure-activity relationship of small-sized HIV protease inhibitors containing allophenylnorstatine” (J Med Chem, 1999).

How the values were obtained:
[1] = biological target: Human immunodeficiency virus type 1 protease (Human immunodeficiency virus 1) (UniProt Q72874); experiment: Inhibition of recombinant HIV-1 protease (NY-5) using 5 uM
[2] = biological target: Human immunodeficiency virus type 1 protease (Human immunodeficiency virus 1) (UniProt Q72874); experiment: Inhibition of recombinant HIV-1 protease (NY-5) using 50 nM
Summary of the method: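 Recombinant HIV-1 protease (NY5 sequence) was expressed in E. coli and purified. It was preincubated with inhibitor in DMSO for 5 min at 37 °C in MES–NaOH pH 6.0 with DTT and EDTA. Substrate H-SQNYPIV-OH was then added for 60 min at 37 °C, and the reaction was stopped with TFA. The PIV product was measured by reverse-phase HPLC at 215 nm against a synthetic standard.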

[3] = biological target: Human immunodeficiency virus type 1 protease (Human immunodeficiency virus 1, UniProt Q72874); experiment: Inhibition of recombinant HIV-1 protease (NY-5)
[4] = Bioavailability in rat after i.d. administration; assay type: ADME, organism-based; conditions: in vivo
Summary of the method: (§1)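 Three male Sprague–Dawley rats (300–400 g) per compound were anesthetized and dosed at 10 mg/kg in 50% PEG. Dosing was iv via the femoral vein or id by tube into the duodenum. Plasma was extracted with internal standard and analyzed by C18 HPLC with UV at 210 nm. Analysis was noncompartmental; F was calculated from id vs iv AUC. Values are mean ± SEM.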

[5] = Plasma half life was determined in rats after intravenous administration of the drug.; assay type: ADME, organism-based; conditions: rat; summary of the method: as §1
[6] = Time of maximum plasma concentration (Tmax) was determined in rats after intraduodenal administration of the drug.; assay type: ADME, organism-based; conditions: rat; summary of the method: as §1
[7] = test system: CEM-SS; experiment: Antiviral activity was determined based on inhibition of HIV-1 IIIB induced cytopathic effects in CEM-SS cells in vitro using tetrazolium reagent.; assay type: functional, cell-based; conditions: Homo sapiens
Summary of the method: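 CEM-SS cells (2.5 × 10^4 cells/mL) were cultured with HIV-1 IIIB and compound in RPMI-1640 with 10% FCS and gentamicin for 6 days at 37 °C in 5% CO2. The virus titer was set to kill all cells by day 6. Cytopathic effect was read by XTT staining, and IC50 was taken as the mean of duplicates.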

[8] = Toxic concentration was determined for CEM-SS cells; assay type: toxicity, cell-based; conditions: human, read-out: TC50 (the source's name)
Summary of the method: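 CEM-SS cells (2.5 × 10^4 cells/mL) were exposed to compound in RPMI-1640 with 10% FCS and gentamicin for 6 days at 37 °C in 5% CO2. Viability was read by XTT staining, and TC50 was taken as the mean of duplicates.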

[9] = Maximum plasma concentration (Cmax) was determined in rats after intraduodenal administration of the drug; assay type: ADME, organism-based; parameters: route intraduodenal; conditions: rat; summary of the method: as §1
[10] = biological target: Human immunodeficiency virus type 1 protease (Human immunodeficiency virus 1) (UniProt Q72874); experiment: Inhibition of recombinant HIV-1 protease (NY-5) using 50 nM
[11] = Plasma clearance rate (CL) was determined in dogs after intravenous administration of 25 mg/kg of the compound.; assay type: ADME, organism-based, Canis lupus familiaris; parameters: dose 25 mg/kg, route intravenous; conditions: dog
Summary of the method: (§2)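 Male beagles (7–10 kg) were assigned six per group. Each received 25 mg/kg from a 12.5 mg/mL solution in 50% PEG-in-water, either as an iv bolus via the cephalic vein or by oral gavage, fed or fasted overnight. Plasma was measured by HPLC. Analysis was noncompartmental: trapezoidal AUC, terminal-slope t1/2, CL = dose/AUC, Vdss from AUMC/AUC, and F from oral vs iv AUC. Values are mean ± SEM.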

[12] = test system: Canis familiaris; experiment: Area under curve (AUC) was determined in dogs fed after intravenous administration of 25 mg/kg of the compound; assay type: ADME, organism-based, Canis lupus familiaris; parameters: dose 25 mg/kg, route intravenous; conditions: dog, in vivo; summary of the method: as §2
[13] = test system: Canis familiaris; experiment: Area under curve (AUC) was determined in dogs fed after oral administration of 25 mg/kg of the compound; assay type: ADME, organism-based, Canis lupus familiaris; parameters: dose 25 mg/kg, route oral; conditions: dog, in vivo; summary of the method: as §2
[14] = test system: Canis familiaris; experiment: Area under curve (AUC) was determined in fasted dogs after oral administration of 25 mg/kg of the compound; assay type: ADME, organism-based, Canis lupus familiaris; parameters: dose 25 mg/kg, route oral; conditions: dog, in vivo; summary of the method: as §2
[15] = Maximum plasma concentration (Cmax) was determined in dogs fed after oral administration of 25 mg/kg of the compound.; assay type: ADME, organism-based, Canis lupus familiaris; parameters: dose 25 mg/kg, route oral; conditions: dog; summary of the method: as §2
[16] = Percent bioavailability (F%) was determined in dogs fed after oral administration of 25 mg/kg of the compound; assay type: ADME, organism-based, Canis lupus familiaris; conditions: dog, in vivo; summary of the method: as §2
[17] = Percent bioavailability (F%) was determined in fasted dogs after oral administration of 25 mg/kg of the compound.; assay type: ADME, organism-based, Canis lupus familiaris; conditions: dog, in vivo; summary of the method: as §2
[18] = Plasma half life was determined in dogs after intravenous administration of 25 mg/kg of the compound.; assay type: ADME, organism-based, Canis lupus familiaris; parameters: dose 25 mg/kg, route intravenous; conditions: dog; summary of the method: as §2
[19] = Time of maximum plasma concentration (Tmax) was determined in dogs fed after oral administration of 25 mg/kg of the compound.; assay type: ADME, organism-based, Canis lupus familiaris; parameters: dose 25 mg/kg, route oral; conditions: dog; summary of the method: as §2
[20] = Time of maximum plasma concentration (Tmax) was determined in fasted dogs after oral administration of 25 mg/kg of the compound.; assay type: ADME, organism-based, Canis lupus familiaris; parameters: dose 25 mg/kg, route oral; conditions: dog; summary of the method: as §2
[21] = Volume of distribution (Vdss) was determined in dogs after intravenous administration of 25 mg/kg of the compound.; assay type: ADME, organism-based, Canis lupus familiaris; parameters: dose 25 mg/kg, route intravenous; conditions: dog, in vivo, read-out: Vdss; summary of the method: as §2
[22] = Maximum plasma concentration (Cmax) was determined in fasted dogs after oral administration of 25 mg/kg of the compound.; assay type: ADME, organism-based, Canis lupus familiaris; parameters: dose 25 mg/kg, route oral; conditions: dog; summary of the method: as §2

| Structure (SMILES) | inhibition [1] [%] | inhibition [2] [%] | Ki [3] [nM] | IC50 [7] [nM] | CC50 [8] [nM] | further results |
| --- | --- | --- | --- | --- | --- | --- |
| Cc1ccccc1C(=O)N[C@@H](Cc1ccccc1)[C@H](O)C(=O)N1CSC[C@H]1C(=O)NC(C)(C)C | 75 | – | – | – | – | – |
| CCc1cccc(C)c1OCC(=O)N[C@@H](Cc1ccccc1)[C@H](O)C(=O)N1CSC[C@H]1C(=O)NC(C)(C)C | 94 | 32 | – | – | – | – |
| Cc1cccc(C)c1CNC(=O)[C@@H]1CSCN1C(=O)[C@@H](O)[C@H](Cc1ccccc1)NC(=O)c1cccc(O)c1C | – | 75 | 4.8 | – | – | – |
| Cc1ccc(CNC(=O)[C@@H]2CSCN2C(=O)[C@@H](O)[C@H](Cc2ccccc2)NC(=O)c2cccc(O)c2C)cc1 | – | 13 | – | – | – | – |
| CC(C)(C)NC(=O)[C@@H]1CSCN1C(=O)[C@@H](O)[C@H](Cc1ccccc1)NC(=O)COc1ccccc1 | 48 | – | – | – | – | – |
| CC(C)(C)NC(=O)[C@@H]1CSCN1C(=O)[C@@H](O)[C@H](Cc1ccccc1)NC(=O)c1cccc(O)c1 | 76 | – | – | – | – | – |
| Cc1c(O)cccc1C(=O)N[C@@H](Cc1ccccc1)[C@H](O)C(=O)N1CSC(C)(C)[C@H]1C(=O)NCc1ccccc1C(F)(F)F | – | 88 | – | – | – | – |
| CCc1c(O)cccc1C(=O)N[C@@H](Cc1ccccc1)[C@H](O)C(=O)N1CSC(C)(C)[C@H]1C(=O)NCc1ccccc1C | – | 97 | 0.19 | 11 | > 20000 | bioavailability [4]: 10%; half-life [5]: 2.1 h; Tmax [6]: 0.167 h; Cmax [9]: 230 nM |
| CCCc1cccc(C)c1OCC(=O)N[C@@H](Cc1ccccc1)[C@H](O)C(=O)N1CSC[C@H]1C(=O)NC(C)(C)C | 97 | 35 | – | – | – | – |
| Cc1c(N)cccc1C(=O)N[C@@H](Cc1ccccc1)[C@H](O)C(=O)N1CSC[C@H]1C(=O)NC(C)(C)C | 81 | – | – | – | – | – |
| Cc1ccc(OCC(=O)N[C@@H](Cc2ccccc2)[C@H](O)C(=O)N2CSC[C@H]2C(=O)NC(C)(C)C)cc1 | 44 | – | – | – | – | – |
| Cc1c(O)cccc1C(=O)N[C@@H](Cc1ccccc1)[C@H](O)C(=O)N1CSC[C@H]1C(=O)NC(C)(C)C | 97 | 36 | 24.9 | > 200 | > 20000 | bioavailability [4]: 33.9%; half-life [5]: 0.983 h; Tmax [6]: 0.5 h; Cmax [9]: 2910 nM |
| Cc1c(O)cccc1C(=O)N[C@@H](Cc1ccccc1)[C@H](O)C(=O)N1CSC[C@H]1C(=O)NCc1ccccc1 | – | – | 59 | – | – | inhibition [10]: 43% |
| Cc1ccccc1CNC(=O)[C@@H]1CSCN1C(=O)[C@@H](O)[C@H](Cc1ccccc1)NC(=O)c1cccc(O)c1C | – | – | 8.9 | > 200 | > 20000 | bioavailability [4]: 32.3%; half-life [5]: 0.683 h; Tmax [6]: 0.5 h; Cmax [9]: 770 nM |
| CS[C@H](NC(=O)COc1cccc2cnccc12)C(=O)N[C@@H](Cc1ccccc1)[C@H](O)C(=O)N1CSC(C)(C)[C@H]1C(=O)NC(C)(C)C | – | – | 0.088 | 6 | > 20000 | – |
| Cc1cccc(C)c1OCC(=O)N[C@@H](Cc1ccccc1)[C@H](O)C(=O)N1CSC(C)(C)[C@H]1C(=O)NC(C)(C)C | 97 | 35 | 1.4 | > 200 | > 20000 | – |
| Cc1cccc(OCC(=O)N[C@@H](Cc2ccccc2)[C@H](O)C(=O)N2CSC[C@H]2C(=O)NC(C)(C)C)c1 | 38 | – | – | – | – | – |
| Cc1c(O)cccc1C(=O)N[C@@H](Cc1ccccc1)[C@H](O)C(=O)N1CSC(C)(C)[C@H]1C(=O)NCc1ccccc1Cl | – | 95 | 0.29 | 34 | > 20000 | – |
| Cc1cccc(C)c1OCC(=O)N[C@@H](Cc1ccccc1)[C@H](O)C(=O)N1CSC[C@H]1C(=O)NC(C)(C)C | 95 | 56 | 21.7 | > 200 | > 20000 | – |
| CCc1c(O)cccc1C(=O)N[C@@H](Cc1ccccc1)[C@H](O)C(=O)N1CSC[C@H]1C(=O)NC(C)(C)C | 98 | 46 | 22.2 | – | – | bioavailability [4]: 36.2%; half-life [5]: 1.23 h; Tmax [6]: 0.5 h; Cmax [9]: 1730 nM |
| Cc1c(O)cccc1C(=O)N[C@@H](Cc1ccccc1)[C@H](O)C(=O)N1CSC(C)(C)[C@H]1C(=O)NC(C)(C)C | 99 | 88 | 5.14 | 19 | > 20000 | bioavailability [4]: 39.4%; half-life [5]: 1.38 h; Tmax [6]: 0.5 h; Cmax [9]: 2600 nM |
| CCc1cccc(CC)c1OCC(=O)N[C@@H](Cc1ccccc1)[C@H](O)C(=O)N1CSC[C@H]1C(=O)NC(C)(C)C | 62 | – | – | – | – | – |
| CCc1c(O)cccc1C(=O)N[C@@H](Cc1ccccc1)[C@H](O)C(=O)N1CSC(C)(C)[C@H]1C(=O)NC(C)(C)C | 99 | 84 | 2.24 | 92 | > 20000 | bioavailability [4]: 37%; half-life [5]: 1.4 h; Tmax [6]: 0.5 h; Cmax [9]: 1160 nM |
| CS[C@H](NC(=O)COc1cccc2cnccc12)C(=O)N[C@@H](Cc1ccccc1)[C@H](O)C(=O)N1CSC[C@H]1C(=O)NC(C)(C)C | – | – | 0.74 | 34 | > 20000 | – |
| Cc1cccc(CNC(=O)[C@@H]2CSCN2C(=O)[C@@H](O)[C@H](Cc2ccccc2)NC(=O)c2cccc(O)c2C)c1 | – | 18 | – | – | – | – |
| CCCc1c(O)cccc1C(=O)N[C@@H](Cc1ccccc1)[C@H](O)C(=O)N1CSC[C@H]1C(=O)NC(C)(C)C | 92 | 17 | – | – | – | – |
| Cc1ccccc1CNC(=O)[C@H]1N(C(=O)[C@@H](O)[C@H](Cc2ccccc2)NC(=O)c2cccc(O)c2C)CSC1(C)C | – | 96 | 0.33 | 7 | > 20000 | clearance [11]: 14.7 mL/min/kg; AUC [12]: 51.6 µM·h; AUC [13]: 16.8 µM·h; AUC [14]: 19.1 µM·h; Cmax [15]: 4020 nM; bioavailability [4]: 41.6%; bioavailability [16]: 32.6%; bioavailability [17]: 37.1%; half-life [18]: 1.57 h; half-life [5]: 1.55 h; Tmax [19]: 1.5 h; Tmax [6]: 1 h; Tmax [20]: 1 h; Vd [21]: 1.58 L/kg; Cmax [9]: 700 nM; Cmax [22]: 5300 nM |
| CC(C)(C)NC(=O)[C@@H]1CSCN1C(=O)[C@@H](O)[C@H](Cc1ccccc1)NC(=O)c1ccccc1 | 52 | – | – | – | – | – |
| Cc1ccccc1OCC(=O)N[C@@H](Cc1ccccc1)[C@H](O)C(=O)N1CSC[C@H]1C(=O)NC(C)(C)C | 82 | – | – | – | – | – |
